Results on 23 sequences are retold here after the EternaBench riboswitch data.

The subject of the series is MS2 coat protein. In words: apparent Kd, MS2 coat protein; higher = weaker binding; RNA-MaP array; theophylline 2 mM where present. An outline of the steps:
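The apparent Kd is the median of filtered binding-curve fits, one per cluster, to green signal normalised to red-channel RNA signal and control-cluster median Fmax. The clusters were on Illumina sequencing chips, and stalled E. coli RNA polymerase had transcribed the designs on them. Titration used SNAP-549-labelled MS2 coat protein from 0.7 or 1.5 nM, doubling to 3 µM, without and then with constant ligand, in 100 mM Tris-HCl pH 7.5, 80 mM KCl, 4 mM MgCl2, BSA, DTT, yeast tRNA and Tween-20.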

[1] abbreviates: designed as: ON switch for theophylline, no ligand.
The mark [2] stands for this setting: ligand present: theophylline, designed as: ON switch for theophylline.
Setting [3] is: designed as: OFF switch for theophylline, no ligand.
The mark [4] stands for this setting: ligand present: theophylline, designed as: OFF switch for theophylline.

Turning to “UUUACAUGAGGAUCACCCAUGUGCCAUGAUACCAGACAUGAAAAUGUCCCUUGGCAGCAUGAGUGAUUCAUCCGAAAGGAUGUUU”, the apparent Kd – broadly, a dissociation constant that holds for the conditions of the assay – by setting is: under setting [1], 121 nM; under setting [2], 673 nM.
“AUUUACAUGGUCAUAUAUAUAUCGUCAGAUACCAGACUAGAUAUAGUCCCUUGGCAGCUGUUACAUGAGGAUCACCCAUGUUAUA”: the “apparent Kd” value under setting [3] was determined as 129 nM and the “apparent Kd” value under setting [4] amounted to 110 nM.
For the sequence “UACAUGAGGAUCACCCAUGUAUGAAUGGAUACCAGAUAAAAUAAGGUCCCUUGGCAGCUAGUGAAUCGAGGGUGGGUAUCAUGAU”, the “apparent Kd” value under setting [3] is 11.2 nM and the “apparent Kd” value under setting [4] was found to be 10.3 nM.
Regarding “UUUGAUAGGACAGAUACCAGCGUGUUGUUGAACAUGAGGAUCACCCAUGUAGUGAUCGAGCGCCCUUGGCAGCUGGUUUGUUAGG”, the “apparent Kd” value was determined as 382 nM under setting [1] and 306 nM under setting [2].
In the case of “GAUGAACUAUAUGAUACCAGACAACAUGAGGAUCACCCAUGUGAAUGUCGUCCUCUGCCUGUCCCUUGGCAGCGUAUAGUUUAUC”, the “apparent Kd” value is, setting by setting: under setting [3], 29.6 nM; under setting [4], 177 nM.
For “AUGCAGGGCAACAGCCACUGUCACGGUGAUACCAGUACCCGUGCGUACCCUUGGCAGCAUCGUGGUACAUGAGGAUCACCCAUGU”, the “apparent Kd” value was 271 nM under setting [1] and 180 nM under setting [2].
On to “GUGGAGACACGAGAUACCAGUCUCUAUAACAUGAGGAUCACCCAUGUAAUGCUCCUCAGGGACCCUUGGCAGCUCAGUAUGAUGA”, for which the “apparent Kd” value was determined as 32.9 nM under setting [3] and 134 nM under setting [4].
As to “ACAUCCAGGUUAAUCGUGGGCAUACUCGAUACCAGUAUUUUAAUCUACCCUUGGCAGCGACAUGAGGAUCACCCAUGUGCGAUGA”, the “apparent Kd” value is, setting by setting: under setting [3], 12.4 nM; under setting [4], 19.3 nM.
For the sequence “GAUGAACUAUUUGAUACCAGACUACAUGAGGAUCACCCAUGUGUGUUUAUACUUCUGUCAGUCCCUUGGCAGCAAAUAGUUUAUC”, the “apparent Kd” value by setting is: under setting [3], 62.5 nM; under setting [4], 106 nM.
Take “ACAUGAGGAUCACCCAUGUAAUGGCACGAUACCAGCUGAUCCCGUGGCCCUUGGCAGCGUCCGGUGUGGUCCGCCGGGUUGGACG”: the “apparent Kd” value under setting [1] is 23.1 nM and the “apparent Kd” value under setting [2] is 35 nM.
Take “GGGCCUGUAGGCAGGCCCACAGCGGGUGAUACCAGCAAUAAAACUUGCCCUUGGCAGCACACAGCUACAUGAGGAUCACCCAUGU”: the “apparent Kd” value by setting is: under setting [1], 41.2 nM; under setting [2], 70.5 nM.
The corresponding values for “UUUACAUGAGGAUCACCCAUGUUCCAUGAUACCAGACAUGAAAAUGUCCCUUGGCAGCAUGAAUGAUUCAUAGGAUAAUUAUGGG” are 98.7 nM and 52.9 nM.
For the sequence “ACUUCAUGAGGUGAUACCAGCCAAUGACAUGAGGACAUGAGGAUCACCCAUGUUUAUGUAGGCCCUUGGCAGCACUGUAACAUGA”, the “apparent Kd” value runs as follows: under setting [1], 20.6 nM; under setting [2], 25.9 nM.
In the case of “GCACCAGGUACGGAUACCAGCUGCCAGCGUUACAUGAGGAUCACCCAUGUGAUCUGAAGUAGCCCUUGGCAGCUGUACCUGGUGC”, the “apparent Kd” value is, setting by setting: under setting [1], 21.2 nM; under setting [2], 95.9 nM.
As for “GAGGGUGAAUCUCUGGUCCGUUUGACGGAUACCAGCGAGAGGUAUCGCCCUUGGCAGCCGACGACAUGAGGAUCACCCAUGUUAA”, the “apparent Kd” value runs as follows: under setting [3], 17.9 nM; under setting [4], 109 nM.
As to “AACAUACAUGAGGAUCACCCAUGUCACGAUACCAGAUACAUGAGGAUCCCUUGGCAGCGUCAUGAGGAUCACCCAUGUUGUACAU”, the “apparent Kd” value runs as follows: under setting [3], 16.5 nM; under setting [4], 58.3 nM.
“AGUACUCGAACGGAUACCAGCCGGACAUGAGGAUCACCCAUGUCCUACCAAUGUUCGGUUGGCCCUUGGCAGCCGUUCGUGUACA”: the “apparent Kd” value is 588 nM under setting [1] and 35.2 nM under setting [2].
Regarding “UAUACAUGAGGAUCACCCAUGUGCCAUGAUACCAGACAUGAAAAUGUCCCUUGGCAGCAUGGGAAAUGUAUAGCGGGAAACCCGA”, the “apparent Kd” value by setting is: under setting [1], 72.6 nM; under setting [2], 704 nM.
For “UGACAUUGCUCAGAUACCAGACAUGAGGAUCACCCAUGUGCCAAAUAAACGUACAUAAAUGUCCCUUGGCAGCUGAGCAAUGUCU”, the “apparent Kd” value worked out at 57.5 nM under setting [3] and 890 nM under setting [4].
Turning to “AUACAUGAGGAUCACCCAUGUAUAGUCGAUACCAGCUCAAGGAAGAGCCCUUGGCAGCGACACUGGUAUCCAUGGGUGAUACCAG”, the “apparent Kd” value reads like this: under setting [1], 22.3 nM; under setting [2], 31.5 nM.
“GGUCUCUGGAGCGAUACCAGCUUGAUCGUACUGGCCUGGUACAUGAGGAUCACCCAUGUAAGCCCUUGGCAGCGCUCCAGAGACC”: the “apparent Kd” value was 12.3 nM under setting [3] and 28.1 nM under setting [4].
As for “UCCUCCUCCGCAAGGAGGAGGAGUUGCGAUACCAGCACGGCAACGUGCCCUUGGCAGCGCACAUGAGGAUCACCCAUGUCAUGUU”, the “apparent Kd” value reads like this: under setting [3], 19.4 nM; under setting [4], 24.3 nM.
Turning to “GGAAUAACGAUUGAUACCAGCAUGUUAACAUGAGGAUCACCCAUGUUAAGGAUAACAUAAUGCCCUUGGCAGCAACGGAAACCCG”, the “apparent Kd” value reads like this: under setting [1], 21.3 nM; under setting [2], 12.9 nM.
